This is an account of results in ChEMBL document CHEMBL4732028, “Structural modifications that increase gut restriction of bile acid derivatives” (RSC Med Chem, 2021).

Series [1] addresses T1, G-protein coupled bile acid receptor 1 (Homo sapiens, UniProt Q8TDU6).
T1 sequence (Q8TDU6 whole entry): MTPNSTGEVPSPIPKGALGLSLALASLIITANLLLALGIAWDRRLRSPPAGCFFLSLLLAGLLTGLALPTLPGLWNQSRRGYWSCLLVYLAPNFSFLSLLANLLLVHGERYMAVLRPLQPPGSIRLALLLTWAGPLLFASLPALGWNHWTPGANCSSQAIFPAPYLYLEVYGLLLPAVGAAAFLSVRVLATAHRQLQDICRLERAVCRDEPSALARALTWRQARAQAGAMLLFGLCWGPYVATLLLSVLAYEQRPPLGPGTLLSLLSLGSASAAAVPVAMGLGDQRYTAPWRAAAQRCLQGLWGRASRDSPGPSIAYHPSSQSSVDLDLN
Briefly: Agonist activity at recombinant human TGR5 expressed in CHO cells assessed as increase in cAMP accumulation after 30 mins by TR-FRET assay. In kind it is functional, cell-based. (In general: Changes in cAMP serve as a functional read-out for many G protein-coupled receptors.)

A short description of series [2]: AUC in C57BL/6 mouse at 5 mg/kg, po measured up to 120 mins by LC-MS/MS analysis. It counts as ADME, organism-based. Also noted: route oral, dose 5 mg/kg, time <=120. The following applies: in vivo.
Series [3] is described as follows: Drug recovery in C57BL/6 mouse feces at 5 mg/kg, po measured after 24 hrs by LC-MS/MS analysis. In kind it is ADME, organism-based. Conditions: read-out: Drug recovery.
The subject of series [4] is Clostridioides difficile. Nature of the series: Inhibition of TCA-induced Clostridioides difficile RPRE2 spore germination at 50 uM measured once every minute for 20 mins by microplate reader analysis. In kind it is functional. The method in brief:
(§1)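 Germination of C. difficile spores was induced with 2000 μM taurocholate (TCA), and test compound was added to inhibit it.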

The test system of series [5] is Clostridioides difficile. Briefly: Inhibition of TCA-induced Clostridioides difficile RPRE2 spore germination at 200 uM measured once every minute for 20 mins by microplate reader analysis. It counts as functional. Summed up: as §1
Series [6] in a line: Apparent permeability of the compound across basolateral to apical side in human Caco-2 cells. It counts as ADME, cell-based.
A short description of series [7]: Apparent permeability of the compound across apical to basolateral side in human Caco-2 cells. In kind it is ADME, cell-based. (Passage across Caco-2 layers is used to estimate intestinal permeability.)
For series [8], the target named is T2, Vitamin D3 receptor (Homo sapiens) (UniProt P11473).
T2 sequence (whole entry): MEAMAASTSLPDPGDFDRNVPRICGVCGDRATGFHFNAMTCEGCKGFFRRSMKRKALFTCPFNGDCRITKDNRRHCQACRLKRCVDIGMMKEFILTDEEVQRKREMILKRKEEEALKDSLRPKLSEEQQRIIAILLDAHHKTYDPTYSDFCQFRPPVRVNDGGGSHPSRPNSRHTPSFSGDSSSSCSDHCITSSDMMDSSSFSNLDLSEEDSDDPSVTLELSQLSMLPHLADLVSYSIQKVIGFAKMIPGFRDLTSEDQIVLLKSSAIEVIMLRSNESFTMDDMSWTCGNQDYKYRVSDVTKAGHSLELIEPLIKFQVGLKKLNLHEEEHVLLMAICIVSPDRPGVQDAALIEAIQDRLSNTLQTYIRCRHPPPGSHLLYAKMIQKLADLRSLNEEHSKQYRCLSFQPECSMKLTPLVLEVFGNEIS
Nature of the series: Agonist activity at VDR (unknown origin).

Series [9] has as its target T3, Bile acid receptor (Homo sapiens) (UniProt Q96RI1).
T3 sequence (whole entry): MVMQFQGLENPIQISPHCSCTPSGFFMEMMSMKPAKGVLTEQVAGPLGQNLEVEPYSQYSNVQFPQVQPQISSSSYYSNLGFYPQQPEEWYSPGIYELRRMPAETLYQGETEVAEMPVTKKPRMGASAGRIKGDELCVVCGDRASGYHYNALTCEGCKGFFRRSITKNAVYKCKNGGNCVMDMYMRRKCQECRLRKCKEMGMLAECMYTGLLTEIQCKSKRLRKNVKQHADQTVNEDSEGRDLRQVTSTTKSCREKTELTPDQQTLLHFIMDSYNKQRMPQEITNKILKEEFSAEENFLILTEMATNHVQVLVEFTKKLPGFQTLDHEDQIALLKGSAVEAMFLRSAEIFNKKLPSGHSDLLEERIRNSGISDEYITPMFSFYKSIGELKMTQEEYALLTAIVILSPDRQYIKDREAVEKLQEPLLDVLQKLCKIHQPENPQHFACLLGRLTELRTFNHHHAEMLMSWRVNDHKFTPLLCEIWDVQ
Nature of the series: Agonist activity at FXR (unknown origin).

The subject of series [10] is HEK293. Briefly: Cytotoxicity against human HEK293 cells at 10 uM. In kind it is cell-based. Conditions: hek293, 10 µM.

pEC50: −log10 of the molar value. The source made the active and inactive calls. The rule behind the calls is not given here.

Consider `CO[C@@H]1C[C@@H]2C[C@H](O)CC[C@]2(C)[C@H]2CC[C@]3(C)[C@@H]([C@H](C)CCC(=O)O)CC[C@H]3[C@H]12`, for which the pEC50 – broadly, the EC50 on a negative log10 scale, so that one unit is a factor of ten – in series [1] was 7.11.
Take `CO[C@@H]1CC[C@@]2(C)[C@@H](C1)C[C@@H](O)[C@@H]1[C@@H]2CC[C@]2(C)[C@@H]([C@H](C)CCc3nnn[n-]3)CC[C@@H]12.[Na+]`: in series [2], the area under the curve (AUC) (usually concentration integrated over time) at 2 h was determined as 37.7 µg·h/mL. For the same molecule, in series [3], the dose excreted at 24 h was found to be 7.7%.
The matching figures for `CO[C@@H]1CC[C@@]2(C)[C@@H](C1)C[C@H](O)[C@@H]1[C@@H]2CC[C@]2(C)[C@@H]([C@H](C)CCC(=O)N3CCCC3)CC[C@@H]12`: 29.6 µg·h/mL and 3%.
For `CO[C@@H]1CC[C@@]2(C)[C@@H](C1)C[C@@H](OS(=O)(=O)[O-])[C@@H]1[C@@H]2CC[C@]2(C)[C@@H]([C@H](C)CCc3nnn[n-]3)CC[C@@H]12.[Na+].[Na+]`, in series [2], the exposure (AUC) at 2 h turned out to be 4.84 µg·h/mL. Further, in series [4], the inhibition entry was “Active”. Further, the dose excreted at 24 h in [3] came out at 89.1%.
In [2], `CO[C@@H]1C[C@@H]2C[C@H](O)CC[C@]2(C)[C@H]2CC[C@]3(C)[C@@H]([C@H](C)CCC(=O)NC[C@H](O)[C@@H](O)[C@H](O)[C@H](O)CO)CC[C@H]3[C@H]12` registered an AUC at 2 h of 1.52 µg·h/mL. Further, the pEC50 in [1] is 7.48. Further, the dose excreted at 24 h in series [3] was found to be 11.7%. Also, the inhibition entry in [5] was “inactive”.
`Cc1nnc(CC[C@@H](C)[C@H]2CC[C@H]3[C@@H]4[C@H](O)C[C@@H]5C[C@H](O)CC[C@]5(C)[C@H]4CC[C@]23C)o1` gave an exposure (AUC) at 2 h in series [2] of 45.8 µg·h/mL. For the same molecule, in [6], the Papp B→A (commonly the apparent permeability from the basolateral to the apical side of a cell layer) stood at 15 nm/s. Further, the dose excreted at 24 h in [3] is 0.5%. Besides, in series [7], the Papp A→B (commonly how fast a substance crosses the layer from the apical side) is 26 nm/s.
With `CO[C@@H]1C[C@@H]2C[C@H](O)CC[C@]2(C)[C@H]2CC[C@]3(C)[C@@H]([C@H](C)CCC(=O)N(CCCNC(=O)[C@H](O)[C@@H](O)[C@H](O)[C@H](O)CO)CCCNC(=O)[C@H](O)[C@@H](O)[C@H](O)[C@H](O)CO)CC[C@H]3[C@H]12`, the pEC50 in series [1] is 6.25.
In series [2], `CO[C@@H]1CC[C@@]2(C)[C@@H](C1)C[C@H](OS(=O)(=O)[O-])[C@@H]1[C@@H]2CC[C@]2(C)[C@@H]([C@H](C)CCC(=O)N3CCCC3)CC[C@@H]12.[Na+]` gave an area under the curve (AUC) at 2 h of 14.3 µg·h/mL. In series [4], the inhibition entry was “Active”. The dose excreted at 24 h in series [3] worked out at 29.1%.
In [2], `CO[C@@H]1C[C@@H]2C[C@H](O)CC[C@]2(C)[C@H]2CC[C@]3(C)[C@@H]([C@H](C)CCc4nnc(C)o4)CC[C@H]3[C@H]12` came in with an exposure (AUC) at 2 h of 25.7 µg·h/mL. In [6], the Papp B→A came out at 1.2 nm/s. Further, the dose excreted at 24 h in [3] was determined as 7.1%. The result in series [8] and in [9] was inactive. In series [7], the apical-to-basolateral permeability (Papp A→B) is 2.7 nm/s. Further, the Activity result in series [10] is listed as “Non-Toxic”.
Regarding `CO[C@@H]1CC[C@@]2(C)[C@@H](C1)C[C@@H](O)[C@@H]1[C@@H]2CC[C@]2(C)[C@@H]([C@H](C)CCc3nn[nH]n3)CC[C@@H]12`, in [4], the inhibition entry is “Active”.
Molecule `CO[C@@H]1C[C@@H]2C[C@H](O)CC[C@]2(C)[C@H]2CC[C@]3(C)[C@@H]([C@H](C)CCC(=O)N(C)C[C@H](O)[C@@H](O)[C@H](O)[C@H](O)CO)CC[C@H]3[C@H]12` came in with an AUC at 2 h in series [2] of 1.25 µg·h/mL. For the same molecule, the negative logarithm of the EC50 (pEC50) in series [1] was 7.21. Moreover, the dose excreted at 24 h in [3] was found to be 39.7%. Moreover, the inhibition result in [5] was “inactive”.
